Assay outcomes from PubChem.
Vif imaging – HIV Vif self-association inhibitors, primary screen, imaging, HEK293T, single point; actives 0.35% (n = 340,000); AID 602346, 2012; HEK293T cells, Vif self-association by quenched fluorescence, 24 h; inhibition, % at 7.49 µM; in the data active = inhibition above about 50%, passing the limit was not always enough
SR-BI HDL uptake – inhibitors of SR-BI mediated HDL lipid uptake, primary screen, ldlA[mSR-BI] cells, fluorescence, single point. AID 488896, 2010. actives 0.96% (n = 320,000). inhibition, % at 12.5 µM. ldlA[mSR-BI] CHO cells, DiI-HDL uptake fluorescence, 3 h;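 active = mean replicate inhibition of at least 70% and a set share of replicates each scoring 70 or more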
Target sequence (Q61009 whole entry, looked up): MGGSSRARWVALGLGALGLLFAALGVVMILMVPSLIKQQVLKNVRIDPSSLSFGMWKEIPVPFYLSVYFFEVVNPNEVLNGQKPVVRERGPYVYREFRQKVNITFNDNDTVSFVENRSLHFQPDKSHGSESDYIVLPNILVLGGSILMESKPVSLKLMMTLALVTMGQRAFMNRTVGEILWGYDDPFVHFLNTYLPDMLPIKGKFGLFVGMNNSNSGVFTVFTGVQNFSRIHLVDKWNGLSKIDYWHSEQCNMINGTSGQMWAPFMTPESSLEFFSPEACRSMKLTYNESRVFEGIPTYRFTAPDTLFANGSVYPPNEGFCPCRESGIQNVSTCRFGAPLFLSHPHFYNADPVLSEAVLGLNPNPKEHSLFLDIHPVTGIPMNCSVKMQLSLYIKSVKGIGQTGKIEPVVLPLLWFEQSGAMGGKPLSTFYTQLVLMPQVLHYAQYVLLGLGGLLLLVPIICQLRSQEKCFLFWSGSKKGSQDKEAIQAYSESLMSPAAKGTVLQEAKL
PKA-R2B activ – activators of PKA-R2B holoenzyme, primary screen, biochemical, fluorescence polarization, Cy5-IP20, human | PKA-R2B holoenzyme dissociation; R2B truncated from residue 108, S112A mutant; 0% DMSO only, 100% 113 µM cGMP | activation, % at 11.4 µM | cAMP-dependent protein kinase catalytic subunit beta (Homo sapiens) + cAMP-dependent … | actives 0.079% (n = 340,000) | AID 504700, 2011;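 active = activation above a cutoff set at the mean over all compounds plus 3 SD, cut at about 18% in these data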;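 also: higher means more holoenzyme dissociation and a rise in polarization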
PKA-R1A act – activators of PKA-R1A holoenzyme, primary screen, biochemical, fluorescence polarization, Cy5-IP20, bovine R1A, mouse PKAc; cAMP-dependent protein kinase type I-alpha regulatory subunit (Bos taurus) + …; PKA-R1A dissociation; scaled: DMSO 0%, 113 µM cGMP 100%; activation, % at 11.4 µM; actives 0.083% (n = 340,000);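 active = percent activation above the mean of all tested compounds plus 3 SD, cut at about 19% in these data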;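 also: higher means more PKAc released from R1A so a rise in polarization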
SR-BI DiI-HDL act – activators of SR-BI mediated DiI-HDL uptake, primary screen, ldlA[mSR-BI] CHO cells, DiI fluorescence; actives 0.096% (n = 320,000); 3 h; 100 = double the neutral-control signal; AID 504775, 2011; activation, % at 12.5 µM;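 active = mean replicate activation of at least 60% and every replicate at or above 60%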
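System: CHO ldlA[mSR-BI] cells / Medium: HEPES-buffered (25 mM, pH 7.4) F12 plus 0.5% BSA / Probe or stimulus: labelled HDL, 10 µg/mL / Doses: single compound concentration, delivered by pin transfer / Schedule: 3 h, 37 °C / Measured by: DiI fluorescence, bottom read / Measure: cell-associated DiI fluorescence as measure of HDL uptake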
Of the large screens only hits and unclear results are named; the others gave an inactive call. In the library only some 1.4% were active in any assay of this set; here they are far more common.

CC(NC(=O)NC(=O)c1cccc(Cl)c1)c1ccccc1 (centres undefined)	none
COc1ccc(-c2nc(C#N)c(NCc3ccc(F)cc3)o2)cc1OC	SR-BI HDL uptake 74
CCOCC(=O)Nc1ccc(S(=O)(=O)Nc2nccs2)cc1	none
Cc1ccc(NC(=O)c2cccc(F)c2)cc1S(=O)(=O)N1CCCCCC1	none
Cc1ccc(C(=O)N/C(=C/c2ccc(-c3cccc([N+](=O)[O-])c3)o2)C(=O)NC(C)(C)C)cc1	none
Nc1nc(-c2ccccc2)c(N=Nc2cccc3ccccc23)s1	SR-BI HDL uptake 134
CC1CCN(S(=O)(=O)c2ccc(S(=O)(=O)N3CCCC3)cc2)CC1	none
Cc1nn(-c2ccc(N3CCCCC3)nn2)c(C)c1CCC(=O)Nc1ccc(F)c(F)c1	none
Sc1ccccc1N=Cc1cccs1	none (no result: SR-BI HDL uptake, SR-BI DiI-HDL act)
COc1ccccc1NC(=O)NCC(c1ccco1)N1CCCCC1 (centres undefined)	none
Cc1ccc(C(CC(N)=O)c2ccco2)cc1 (centres undefined)	SR-BI DiI-HDL act 71
COc1ccc(C(=O)NNC(=O)c2ccc3ccccc3c2)cc1	none
Cc1oc2ccc(OCc3ccccc3F)cc2c1C(=O)O	none
COc1ccc(OC)c(NC(=O)c2ccc(OCC(=O)N3CCOCC3)c(OC)c2)c1	SR-BI HDL uptake 73
COC(=O)c1cc(C(=O)N2CCN(C(=O)c3ccco3)CC2)cc([N+](=O)[O-])c1	none (no result: Vif imaging)
CCOc1ccccc1C(=O)Nc1cc(OC)ccc1OC	SR-BI HDL uptake 79
NCCCCCC(=O)Nc1ccncc1	Vif imaging 60
CC(=O)Nc1sc(N)nc1-c1ccccc1	none
CNc1nc(Oc2cccc(NC(C)=O)c2)c2sccc2n1	none (no result: SR-BI HDL uptake, PKA-R2B activ, PKA-R1A act, SR-BI DiI-HDL act)
O=C(CCN1C(=O)/C(=C/C=C/c2ccccc2)SC1=S)Nc1cccnc1	Vif imaging 57
Cc1ccccc1NC(=O)C(C)OC(=O)CCC(=O)c1ccccc1 (centres undefined)	none (no result: SR-BI HDL uptake, SR-BI DiI-HDL act)
COc1ccc(C=NNC(=S)Nc2ccc(F)cc2)cc1OC	none
Cc1cccc(NC(=O)c2ccc(NC(=O)c3ccccc3Br)cc2)c1	SR-BI HDL uptake 72
Oc1c(Cl)cc(Cl)cc1C1=NNC(c2ccc(Cl)cc2)C1 (centres undefined)	SR-BI HDL uptake 84
COc1ccccc1N(C)S(=O)(=O)c1ccc(Cl)c(C(=O)NNC(=O)c2ccccc2O)c1	SR-BI HDL uptake 81
O=C(N/N=C/c1sc(N2CCOCC2)nc1-c1ccccc1)c1ccc(O)cc1	none
COc1cc(C2NC(=O)CCC2[N+](=O)[O-])cc(OC)c1OC (centres undefined)	none
O=C(NCCCNC(=O)c1c(F)cccc1F)c1c(F)cccc1F	SR-BI HDL uptake 78
CCCS(=O)(=O)NC(=O)C1(C)CCN(C(=O)c2ccccc2F)C1 (centres undefined)	none (no result: SR-BI HDL uptake, PKA-R2B activ, PKA-R1A act, SR-BI DiI-HDL act)
COc1ccc(-c2oc3ccc(-c4ccc(OC)nc4)cc3c2-c2ccc(OC)cc2)cc1	none
O=C(N/N=C/c1sc(N2CCOCC2)nc1-c1ccccc1)c1cccc(S(=O)(=O)N2CCCC2)c1	SR-BI HDL uptake 97
N=C1/C(=C\c2ccc(-c3cc(Cl)cc(Cl)c3)o2)C(=O)N=C2SC=C(c3ccccc3)N12	none
COCCCn1c(SCC(=O)Nc2ccc(NC(=O)c3ccco3)c(OC)c2)nc2ccccc2c1=O	SR-BI HDL uptake 74 (no result: Vif imaging)
CC(OC(=O)/C(C#N)=C/c1ccc(N(C)C)cc1)C(=O)N(C)c1ccccc1 (centres undefined)	none
CCN1/C(=C/c2ccc3cc(C)cc(C)c3[n+]2CC)Sc2cc(C)ccc21	none
CCN1C(=C(C#N)C#N)C=Cc2cc(C)ccc21	none
O=C(Nc1sc2c(c1C(=O)NC1CCCCC1)CCC2)c1ccco1	SR-BI HDL uptake 75
Cc1noc(C)c1COc1ccc(C(=O)NNC(=O)c2ccccc2O)cc1	SR-BI HDL uptake 95
CCOC(=O)c1c(NC(=S)Nc2ccccc2)sc2c1CC(C)(C)SC2	SR-BI HDL uptake 95
